Assay [1] concerns MDA-MB-231. Put plainly: Cytotoxicity against human MDA-MB-231 cells after 72 hrs by MTT assay. In kind it is functional, cell-based. The note with it: MDA-MB-231, 72 h. Summed up:
(§1)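 MDA-MB-231 breast cancer or HBL-100 non-malignant breast epithelial cells: freshly trypsinized cells seeded at 8000 per well, with compound added from DMSO-diluted stock. After 72 h, attached cells were given MTT (0.5 mg/mL, 1 h) and solubilized in DMSO.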
On the technique in general: Tetrazolium assays rely on reduction of a dye to a coloured formazan, in cell work by metabolically active cells.

Assay [2] has as its system HBL-100. Kind of assay: Cytotoxicity against human HBL100 cells after 72 hrs by MTT assay. In kind it is functional, cell-based. The note with it: HBL-100, 72 h. Summed up:
as §1

Assay [3] is described as follows: Antiaggregatory activity in human platelets assessed as inhibition of collagen-induced platelet aggregation preincubated for 3 mins before collagen challenge by turbidimetry analysis. The assay is classed as functional, cell-based. A digest of the protocol: (§2)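 Washed platelets from ACD-anticoagulated blood of drug-free healthy volunteers, resuspended at 3 × 10⁸/ml in Tyrode's solution with Ca²⁺ 2 mM, glucose 11.1 mM and BSA 3.5 mg/ml. Platelets were stirred at 1200 rpm and 37 °C for 3 min with DMSO (0.5%, vehicle) or compound, then the inducer was added. Aggregation was read by light-transmission aggregometry. IC50 is the mean of two independent experiments (TPA lines n = 3).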

Assay [4] in a line: Antiaggregatory activity in human platelets assessed as inhibition of thrombin-induced platelet aggregation preincubated for 3 mins before thrombin challenge by turbidimetry analysis. The assay is classed as functional, cell-based. Summed up: as §2
In assay [5] the test system is MDA-MB-231. Kind of assay: Cytotoxicity against human MDA-MB-231 cells at 20 uM after 72 hrs by MTT assay. The assay is classed as functional. The following applies: MDA-MB-231, 72 h.
Assay [6] concerns HBL-100. Kind of assay: Cytotoxicity against human HBL100 cells at 20 uM after 72 hrs by MTT assay. The assay is classed as functional. The note with it: HBL-100, 72 h.

As usually defined, the IC50 is the concentration that inhibits the measured activity by half. By inhibition is commonly meant the relative decrease from the control value, in per cent.

In the case of `COc1cc(/C=C/[N+](=O)[O-])ccc1OC(=O)c1cccc(C)c1`, the IC50 in assay [1] was 13.4 µM; in assay [2], 4.1 µM; in assay [3], 0.9 µM; in assay [4], 1.7 µM.

As for `O=[N+]([O-])/C=C/c1ccc(O)cc1`, the IC50 was more than 20 µM in assay [1], 16.3 µM in assay [2], 18.4 µM in assay [3] and 45.1 µM in assay [4]. The inhibition at 20 µM in assay [5] came out at 38.3%.

On to `COc1cc(/C=C/[N+](=O)[O-])ccc1OC(=O)c1cccc(Br)c1`, for which the IC50 was more than 20 µM in assay [1], more than 20 µM in assay [2], 0.9 µM in assay [3] and 1.3 µM in assay [4]. In addition, the inhibition at 20 µM in assay [6] turned out to be 18.2%; in assay [5] it was 19.1%.

With `COc1cc(/C=C/[N+](=O)[O-])ccc1OC(=O)c1ccccc1`, the IC50 is 13.1 µM in assay [1], more than 20 µM in assay [2], 1.1 µM in assay [3] and 2.7 µM in assay [4]. Also, in assay [6], the inhibition at 20 µM came out at 0%.

Turning to `COc1cc(/C=C/[N+](=O)[O-])ccc1OC(=O)c1ccc(Cl)cc1`, the concentration for half-maximal inhibition (IC50) in assay [1] was more than 20 µM; in assay [2] it was more than 20 µM; in assay [3], 0.7 µM; in assay [4], 1.5 µM. Also, the inhibition at 20 µM turned out to be 7.3% in assay [6] and 33.2% in assay [5].

Regarding `COc1cc(/C=C/[N+](=O)[O-])ccc1OC(=O)c1ccccc1C`, the half-maximal inhibitory concentration (IC50) in assay [1] is more than 20 µM; in assay [2], more than 20 µM; in assay [3], 1.2 µM; in assay [4], 1.5 µM. The inhibition at 20 µM in assay [6] amounted to 1.8%; in assay [5], 36.3%.

Take `COc1cc(/C=C/[N+](=O)[O-])ccc1O`: the 50% inhibitory concentration (IC50) in assay [3] stood at 16.4 µM; in assay [4], 66.5 µM.

Take `COc1ccc(/C=C/[N+](=O)[O-])cc1O`: the IC50 is 18.9 µM in assay [1], 12.8 µM in assay [2], 7.2 µM in assay [3] and 28.5 µM in assay [4].

On to `Cc1ccc(/C=C/[N+](=O)[O-])cc1`, for which the IC50 in assay [1] was more than 20 µM; in assay [2], 15 µM; in assay [3], 5.9 µM; in assay [4] it was 8.9 µM.

With `COc1cc(/C=C/[N+](=O)[O-])ccc1OC(=O)c1ccc(C(F)(F)F)cc1`, the IC50 in assay [1] was more than 20 µM; in assay [2], more than 20 µM; in assay [3] it was 8.3 µM; in assay [4], 6.2 µM. Further, the inhibition at 20 µM in assay [6] is -7.3%; in assay [5], -4.9%.

Take `COc1cccc(C(=O)Oc2ccc(/C=C/[N+](=O)[O-])cc2OC)c1`: the IC50 in assay [1] was more than 20 µM; in assay [2] it was 12.1 µM; in assay [3], 0.7 µM; in assay [4] it was 2.9 µM. Further, in assay [5], the inhibition at 20 µM was 28.9%.

Consider `COc1cc(/C=C/[N+](=O)[O-])ccc1OC(=O)c1ccccc1Br`, for which the IC50 in assay [1] is more than 20 µM; in assay [2], more than 20 µM; in assay [3] it was 2 µM; in assay [4], 5.4 µM. For the same molecule, the inhibition at 20 µM in assay [6] worked out at 10%; in assay [5] it was 8.3%.

As for `CCOc1cc(/C=C/[N+](=O)[O-])ccc1O`, the IC50 is more than 20 µM in assay [1], more than 20 µM in assay [2], 16.2 µM in assay [3] and 78.1 µM in assay [4]. Further, the inhibition at 20 µM in assay [6] was determined as 35.2%; in assay [5] it was 34.4%.

As to `COc1cc(/C=C/[N+](=O)[O-])ccc1OC(=O)c1ccc(F)cc1`, the IC50 is 9.8 µM in assay [1], more than 20 µM in assay [2], 0.8 µM in assay [3] and 0.9 µM in assay [4]. The inhibition at 20 µM in assay [6] worked out at 25.1%.

As to `COc1ccc(/C=C/[N+](=O)[O-])cc1OC`, the IC50 was found to be 7.6 µM in assay [3] and 12.8 µM in assay [4].

Turning to `COc1cc(/C=C/[N+](=O)[O-])ccc1OC(=O)c1ccccc1OC`, the IC50 in assay [1] is 19.4 µM; in assay [2], more than 10 µM; in assay [3], 0.8 µM; in assay [4], 2.1 µM. The inhibition at 20 µM in assay [6] was found to be 8.8%.

`COc1cc(/C=C/[N+](=O)[O-])ccc1OC(=O)c1ccccc1F`: the IC50 in assay [1] was more than 20 µM; in assay [2], more than 20 µM; in assay [3], 1.6 µM; in assay [4], 4.7 µM. The inhibition at 20 µM is 4.9% in assay [6] and 26.5% in assay [5].

`O=[N+]([O-])/C=C/c1ccc(Cl)cc1`: the half-maximal inhibitory concentration (IC50) in assay [1] is more than 20 µM; in assay [2] it was 15.7 µM; in assay [3] it was 3.5 µM; in assay [4], 7.5 µM. In addition, the inhibition at 20 µM in assay [5] amounted to 36.6%.

As to `CCOc1cc(/C=C/[N+](=O)[O-])ccc1OC(=O)c1ccccc1`, the IC50 amounted to 15.3 µM in assay [1], 11.6 µM in assay [2], 1 µM in assay [3] and 1.2 µM in assay [4].

Regarding `COc1cc(/C=C/[N+](=O)[O-])ccc1OC(=O)c1cccc(F)c1F`, the IC50 is more than 20 µM in assay [1], more than 20 µM in assay [2], 1.6 µM in assay [3] and 3.3 µM in assay [4]. Moreover, the inhibition at 20 µM in assay [6] stood at 4.1%; in assay [5], 25.5%.

Regarding `COc1cc(/C=C/[N+](=O)[O-])ccc1OC(=O)c1cc(F)cc(F)c1`, the IC50 in assay [1] is more than 20 µM; in assay [2], more than 20 µM; in assay [3] it was 1.4 µM; in assay [4] it was 3.4 µM. For the same molecule, the figures for the inhibition at 20 µM in assay [6] and in assay [5] were 19% and 24.7%, respectively.

Regarding `O=[N+]([O-])/C=C/c1ccccc1` [(2-NITROVINYL)BENZENE], the IC50 in assay [3] amounted to 4.9 µM; in assay [4], 17.8 µM.

`COc1cc(/C=C/[N+](=O)[O-])ccc1OC(=O)c1ccccc1Cl`: the 50% inhibitory concentration (IC50) in assay [1] is more than 20 µM; in assay [2], more than 20 µM; in assay [3], 0.6 µM; in assay [4], 1 µM. In addition, the inhibition at 20 µM in assay [6] was 8.2%; in assay [5] it was 7%.

For `COc1cc(/C=C/[N+](=O)[O-])ccc1OC(=O)c1ccc(Br)cc1`, the IC50 in assay [1] is more than 20 µM; in assay [2], more than 20 µM; in assay [3] it was 0.6 µM; in assay [4] it was 1.2 µM. In addition, the results for the inhibition at 20 µM in assay [6] and in assay [5] were 6.3% and 9.1%, respectively.

With `O=[N+]([O-])C(=Cc1ccccc1)[N+](=O)[O-]`, the IC50 in assay [1] is 9.9 µM; in assay [2], more than 20 µM; in assay [3], 3 µM; in assay [4], 5.7 µM. The inhibition at 20 µM in assay [6] was 34.2%.

As for `COc1cc(/C=C/[N+](=O)[O-])ccc1OC(=O)c1cccc(F)c1`, the IC50 in assay [1] was more than 20 µM; in assay [2] it was more than 20 µM; in assay [3], 1.4 µM; in assay [4] it was 2.6 µM. For the same molecule, the inhibition at 20 µM was found to be 38.2% in assay [6] and 44.9% in assay [5].

Regarding `CCOc1cc(/C=C(\C)[N+](=O)[O-])ccc1OC(=O)c1ccccc1`, the IC50 in assay [1] amounted to 12.1 µM; in assay [2], 14.6 µM; in assay [3], 1.1 µM; in assay [4], 0.8 µM.

`COc1cc(/C=C/[N+](=O)[O-])ccc1OC(=O)c1cc(Cl)cc(Cl)c1`: the IC50 is more than 20 µM in assay [1], more than 20 µM in assay [2], 1.4 µM in assay [3] and 1.9 µM in assay [4]. Further, the inhibition at 20 µM in assay [6] turned out to be 15.6%; in assay [5], 20%.

Turning to `COc1ccc(/C=C(\C)[N+](=O)[O-])cc1OC(=O)c1ccccc1`, the IC50 in assay [1] was 6.6 µM; in assay [2], 7.3 µM; in assay [3] it was 1 µM; in assay [4], 2.9 µM.

Regarding `O=[N+]([O-])/C=C/c1ccc2c(c1)OCO2`, the IC50 in assay [1] was 14 µM; in assay [2], more than 20 µM; in assay [3], 7.2 µM; in assay [4], 14 µM. In addition, the inhibition at 20 µM in assay [6] stood at 39.2%.

Regarding `COc1cc(/C=C/[N+](=O)[O-])ccc1OC(=O)c1cc(OC)c(OC)c(OC)c1`, the IC50 is 13.9 µM in assay [1], more than 20 µM in assay [2], 1.1 µM in assay [3] and 1.1 µM in assay [4]. In addition, in assay [6], the inhibition at 20 µM is 47.4%.

Consider `COc1cc(/C=C/[N+](=O)[O-])ccc1OC(=O)c1cccc(Cl)c1`, for which the IC50 in assay [1] was 18.9 µM; in assay [2], more than 20 µM; in assay [3], 0.5 µM; in assay [4], 1.2 µM. In addition, in assay [6], the inhibition at 20 µM amounted to 23.2%.

Regarding `COc1ccc(/C=C/[N+](=O)[O-])cc1`, the IC50 in assay [1] is 16.3 µM; in assay [2] it was 13 µM; in assay [3], 3.5 µM; in assay [4], 12.1 µM.

Consider `COc1ccc(C(=O)Oc2ccc(/C=C/[N+](=O)[O-])cc2OC)cc1`, for which the IC50 in assay [1] is 18.1 µM; in assay [2] it was more than 20 µM; in assay [3] it was 0.8 µM; in assay [4] it was 3.5 µM. Moreover, the inhibition at 20 µM in assay [6] worked out at 22.7%.

In the case of `COc1cc(/C=C/[N+](=O)[O-])ccc1OC(=O)c1cc(F)c(F)c(F)c1`, the IC50 in assay [1] was 12.4 µM; in assay [2], more than 20 µM; in assay [3], 0.9 µM; in assay [4] it was 1.4 µM. Also, the inhibition at 20 µM in assay [6] was 16.6%.

Take `COc1ccc(/C=C/[N+](=O)[O-])cc1OC(=O)c1ccccc1`: the IC50 was 7.7 µM in assay [1], less than 10 µM in assay [2], 0.8 µM in assay [3] and 1.9 µM in assay [4]. The inhibition at 20 µM in assay [6] is 79.8%.

These data come from ChEMBL document CHEMBL1268838, “The synthesis and biologic evaluation of anti-platelet and cytotoxic β-nitrostyrenes” (Bioorg Med Chem, 2010).
